# Assay outcomes from PubChem.
# Hits are enriched below; roughly 4.1% of the tested compounds scored in any of these assays.
# RGS4 pot: RGS4 potentiation or activation; B-score at 10 µM; HEK293 M3R/inducible RGS4, carbachol calcium flux Fluo4; stronger effect = lower value; 0.92% of 310,000 active;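 active = B-score of the integrated calcium signal more than 4 SD below the library mean, with starting fluorescence not abnormally high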;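 also: negative B-score means reduced calcium response which marks RGS4 activation or potentiation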
#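 Also added: carbachol at ECmax as muscarinic agonist stimulus; Assay system: HEK293 cells with stable M3R and inducible RGS4; Timing: overnight RGS4 induction, 30 min dye load 37 °C, 20 min compound RT; Measured by: Fluo4-AM (2 µM) calcium-flux fluorescence, kinetic read.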
# Kir21 inh: blocks the mouse Kir2.1 inward-rectifier potassium channel; HEK293-Kir2.1, FluxOR thallium flux fluorescence; stronger effect = lower value; B-score at 10 µM; 0.85% of 310,000 active;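 active = fluorescence ratio B-score at or below minus 3 SD of library scores, with starting-brightness B-score within 2 SD, cut at about -4.2 in these data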;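 also: channel flux triggered by added potassium and thallium sulfate stimulus; B-score of peak minus minimum fluorescence over baseline after thallium stimulus; more negative B-score means stronger Kir2.1 block with less thallium influx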
# MrgX1 antag: antagonists of human MrgX1 receptor. B-score at 10 µM. Q96LB2. 1.3% of 310,000 active. AID 588676. MRGX1-HEK293 calcium flux, Fluo-4, BAM8-22 antagonism; stronger effect = lower value;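 active = calcium-response B-score plate-corrected more than 3 library SD below zero, starting fluorescence within 5 deviations, no agonist response on first addition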;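 also: peak minus trough fluorescence over baseline after final BAM8-22 challenge near maximal dose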
# Target sequence (Q96LB2 whole entry, looked up): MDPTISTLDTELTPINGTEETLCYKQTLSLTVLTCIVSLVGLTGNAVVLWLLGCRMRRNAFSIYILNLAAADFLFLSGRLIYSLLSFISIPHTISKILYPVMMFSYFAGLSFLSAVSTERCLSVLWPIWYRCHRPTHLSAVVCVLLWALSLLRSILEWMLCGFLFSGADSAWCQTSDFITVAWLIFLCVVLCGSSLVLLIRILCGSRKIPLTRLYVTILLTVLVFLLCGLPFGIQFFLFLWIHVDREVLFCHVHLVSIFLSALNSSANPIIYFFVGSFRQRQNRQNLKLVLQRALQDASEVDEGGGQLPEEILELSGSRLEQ
# RGS4 inh: inhibitors of human RGS4; P49798; HEK293 M3R/RGS4 inducible, Fluo-4 calcium flux; stronger effect = higher value; triggered by carbachol at its EC20; B-score at 10 µM; 0.45% of 310,000 active; AID 463165;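 active = B-score, a plate-corrected calcium signal, over three deviations above library mean, with baseline fluorescence within five deviations of library mean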;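 also: RGS4 expression induced by doxycycline in cells with stable M3 receptor; B-score is computed from the integrated fluorescence ratio over baseline after carbachol; higher B-score means a larger calcium signal and so more RGS4 inhibition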
# Target sequence (P49798 whole entry, looked up): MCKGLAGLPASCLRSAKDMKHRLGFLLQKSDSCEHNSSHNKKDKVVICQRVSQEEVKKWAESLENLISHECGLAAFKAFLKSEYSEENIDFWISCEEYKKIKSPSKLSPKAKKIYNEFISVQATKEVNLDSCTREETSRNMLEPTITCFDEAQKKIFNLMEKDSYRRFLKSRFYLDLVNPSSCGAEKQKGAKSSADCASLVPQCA
# MrgX1 agonist: activates human MrgX1 receptor signaling; AID 588627; MrgX1-HEK293 cells, Fluo-4 calcium fluorescence, agonist mode; stronger effect = higher value; 0.44% of 310,000 active; B-score at 10 µM;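 active = calcium response B-score plate-corrected fluorescence ratio at least 3 library SD, with starting fluorescence B-score inside 5 SD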
#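 Material – MrgX1-expressing HEK293 cells · Input – 15,000 cells seeded per well · Dosing – compound as first of three additions · Times – overnight seeding, then 1 h dark dye loading · Measured by – kinetic Fluo-4 NW fluorescence of intracellular calcium · Read-out – B-scored fluorescence response ratio · Benchmarks – positive and negative control wells on each plate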
# MrgX1 allo act: human MrgX1 positive allosteric modulation, primary screen | 0.63% of 310,000 active | MrgX1-HEK293, Fluo-4 calcium flux, FDSS; stronger effect = higher value | B-score at 10 µM | Q96LB2;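 active = plate-corrected calcium response at least 3 library SD above typical, normal starting fluorescence, not activating the receptor alone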;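 also: compound read alongside a low EC10 to EC30 dose of BAM8-22 agonist; peak minus trough fluorescence over baseline measured at the second addition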
# * marks the source's active call; other numbers are inactive results; i = inactive; . = no result given.
SMILES,RGS4 pot,Kir21 inh,MrgX1 antag,RGS4 inh,MrgX1 agonist,MrgX1 allo act
COc1ccccc1C(=O)NNC1=C(C(=O)C(F)(F)F)CCC1,i,0.03,i,i,39.2*,i
COc1ccc(CC(=O)N2CC3(C)CC2CC(C)(C)C3)cc1OC (stereo unspecified),i,1.27,i,i,i,i
O=[N+]([O-])c1cc(S(=O)(=O)N2CCCCCC2)ccc1F,.,.,i,.,i,6.63*
COc1ccc(C(=O)NCCNc2nc3cc(C)c(C)cc3cc2C)cc1,i,0.76,i,i,i,i
O=S(=O)(Nc1cc(Cl)ccc1N1CCCCC1)c1cccs1,i,-2.55,-13.2*,i,i,i
Cc1cc2[nH]ncc2cc1NC(N)=S,i,-0.06,i,i,i,i
Cc1ccc(S(=O)(=O)N2[C@@H](c3ccc(Cl)cc3)C(C(=O)O)=CC[C@H]2c2ccc(Cl)c(Cl)c2)cc1,.,.,-5.1*,.,i,i
COc1ccc(/C=C/C(=O)c2cc(Cl)ccc2O)c(OC)c1,i,-0.26,i,i,i,i
Cc1cc(NC(=O)c2ccccc2Oc2ccccc2)no1,i,-0.07,i,i,i,i
Cc1cccc(N2C(=O)/C(=C\c3ccc(OC(F)F)cc3)c3ccccc3C2=O)c1,i,-4.35*,i,i,i,i
CC1CCCN(C(=O)Cc2cn(Cc3cccc(Cl)c3)c3ccccc23)C1 (stereo unspecified),-7.44*,-2.05,i,i,i,i
Cc1cc2n(c1)CCn1c(C)ccc1-2,i,-0.51,-4.62*,i,i,i
O=C(Nc1ccc2nc(-c3cccs3)[nH]c2c1)c1ccco1,i,1.71,i,i,i,i
N#CCCN(C(=O)COC(=O)c1ccc(CNS(=O)(=O)c2ccc(F)c(Cl)c2)cc1)c1ccc(F)cc1,-8.84*,0.21,i,i,i,i
Cc1ccc(S(=O)(=O)N2[C@@H](c3ccccc3F)C(C(=O)O)=CC[C@H]2c2cccc(Cl)c2)cc1,.,.,i,.,i,10.8*
Clc1ccc(CSc2ncn(-c3ccccc3)n2)cc1,-7.21*,-0.67,i,i,i,i
CCOC(=O)CNC(=O)CSc1nc(Cc2cccs2)nc2ccccc12,i,-2.8,i,i,i,i
O=[N+]([O-])c1cccnc1S(=O)(=O)c1ccccc1,i,-2.45,i,i,i,i
O=C(NCCc1ccccc1)c1nnc(CS(=O)(=O)c2ccccc2)o1,i,0.41,i,i,i,i
Cc1noc(C)c1CN1C(=O)c2ccc([N+](=O)[O-])cc2C1=O,i,-0.65,i,i,i,i
N=c1c2c(-c3ccccc3)c(-c3ccccc3)n(Cc3ccco3)c2ncn1Cc1ccco1,-6.95*,-9.83*,-8.09*,i,i,i
Nc1nc(NCc2ccco2)nc(Nc2ccccc2)c1[N+](=O)[O-],i,1.31,i,i,i,i
CSC(=NS(=O)(=O)c1ccccc1)SC,i,-1.58,i,i,i,i
S=c1[nH]nc(-c2cccs2)n1/N=C/c1cn(-c2ccccc2)nc1-c1ccccc1,i,1.24,i,i,i,i
CC(C)=CCOc1ccc([C@@H]2COc3c(ccc4c3C=CC(C)(C)O4)C2)c(O)c1,-9.42*,1.36,i,i,i,i
SMILES,RGS4 pot,Kir21 inh,MrgX1 antag,RGS4 inh,MrgX1 agonist,MrgX1 allo act
CN1CCN(C2Cc3ccccc3Sc3ccc(Cl)cc32)CC1 (stereo unspecified),.,.,i,.,i,i
COCCCNC(=O)CSc1nc2ccccc2c(=O)n1CCCN1CCCCC1,i,-1.53,i,i,i,i
CCOC(=O)C1CCCN(C(=O)c2ccc(C)c([N+](=O)[O-])c2)C1 (stereo unspecified),-8.59*,-0.67,i,i,i,i
CCCc1nc(SCC(=O)N2CCc3ccccc3C2)c2ccccc2n1,i,-5.61*,i,i,i,i
CC(C)N1CCN(Cc2ccc(OCc3ccccc3)cc2)CC1CCO (stereo unspecified),-7.04*,0.15,i,i,i,i
COc1ccc(-c2csc(NC(=O)c3ccc(OCC(=O)N4CCOCC4)c(OC)c3)n2)cc1,i,0.25,-5.13*,i,i,i
O=C(Cn1cnc([N+](=O)[O-])c1)c1ccc(F)cc1,i,-0.71,i,i,i,10.9*
COc1ccc(/C=C2\SC(N)=NC2=O)cc1,i,-0.07,i,i,i,i
CCN(CC)Cc1c(O)ccc2c(=O)c(-c3ccc(Cl)cc3)coc12,i,-0.76,i,i,i,i
CCOC(=O)C1=C(CC)Nc2ccccc2N=C1NC(=O)CCNC(C)=O,i,-0.01,i,i,i,i
Cc1cc(SCC(=O)NCCC2=CCCCC2)nc2ccccc12,i,-16.1*,i,i,i,i
CCOC(=O)C(CSCc1ccccc1)NC(=O)OC(C)(C)C (stereo unspecified),i,-4.31*,i,i,i,i
CC[n+]1c(/C=C/c2ccc(OC(C)=O)c(OC)c2)ccc2ccccc21,i,-0.05,i,i,i,i
COc1ccc(/C=N/Nc2nc(Nc3ccccc3)nc(N3CCCC3)n2)cc1,i,-0.02,-5.93*,i,i,i
COc1ccc(OC)c(NC(=O)C2C3C=CC(C3)C2C(=O)NCc2ccccn2)c1 (stereo unspecified),i,-0.95,i,i,i,i
Cc1cccc(-n2c(-c3ccco3)n[nH]c2=S)c1,i,-0.43,i,i,i,i
CN(C)c1ccc(/C=C2\SC(=S)N(Nc3ncc(C(F)(F)F)cc3Cl)C2=O)cc1,i,-11.6,i,i,i,13.2*
O=C(On1c(-c2ccccc2)nc2ccccc2c1=O)c1ccco1,-8.11*,-3.92,i,i,i,i
CC(C)[C@H](NC(=O)OCc1ccccc1)C(=O)OCC(=O)NC1CCCCC1,i,-0.16,i,i,i,i
CCC(C)C(NC(=O)OC(C)(C)C)C(=O)NC(Cc1ccccc1)C(=O)OC (stereo unspecified),i,-1.14,i,i,i,7.32*
Cc1cccc2sc(N(CCN(C)C)C(=O)c3cc(Cl)sc3Cl)nc12,i,0.04,i,i,i,i
O=C1C(=C2CCCCC2)SC(=S)N1Cc1ccco1,-7.91*,-0.53,i,i,i,i
COC(=O)C1CCN(C(=O)COC(=O)CSc2ccc(C(N)=O)cc2[N+](=O)[O-])CC1,i,1.78,-6.36*,i,i,i
CCCCn1nnnc1SCC(=O)c1ccccc1F,i,-1.01,i,i,i,i
